From ChEMBL document CHEMBL3525966, “Compartmental and enzyme kinetic modeling to elucidate the biotransformation pathway of a centrally acting antitrypanosomal prodrug” (Drug Metab Dispos, 2013)

Tests used:
[1] = tested on: Liver microsome; assay: Prodrug conversion in human liver microsomes assessed as depletion of compound at 10 uM after 180 mins incubation by HPLC-UV chromatography; format: ADME; settings: 3 h
How it was run: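 HLM or RLM (0.5 mg/mL) were incubated in triplicate in 100 mM phosphate pH 7.4 with 10 mM MgCl2 and an NADPH-regenerating system (1 mM NADP+, glucose 6-phosphate, G6PDH). DB868 was 10 µM. Sampled up to 180 min. Prodrug and metabolites were measured by HPLC-UV at 359 nm and expressed relative to initial prodrug; DB829 LLOQ 50 nM.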

[2] = Drug metabolism in sandwich-cultured human hepatocytes assessed as fold increase in DB829 at 10 uM after 2 hrs of incubation by HPLC-MS/MS analysis; format: ADME, cell-based, Hepatocyte
How it was run: (§1)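 Sandwich-cultured hepatocytes were used on day 5 (human) or day 4 (rat) and rinsed with warm phenol-red-free DMEM. They were then exposed to 10 µM DB868 (0.1–0.2% DMSO) at 37°C. Medium and methanol/water cell lysates were collected at 0.5, 2, 4 and 24 h. Analytes were quantified by HPLC/MS/MS with deuterated internal standards; protein by Bradford. Replicates: 6 (human) or 4 (rat).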

[3] = Drug metabolism in sandwich-cultured human hepatocytes assessed as (Z)-6-(5-(5-carbamimidoylpyridin-2-yl)furan-2-yl)-N' methoxynicotinimidamide at 10 uM after 4 hrs of incubation by HPLC-MS/MS analysis; format: ADME, cell-based, Hepatocyte; how it was run: as §1
[4] = target: T1, Cytochrome P450 1A2 (Rattus norvegicus, UniProt P04799); assay: Prodrug conversion assessed as rat recombinant CYP1A2-mediated (3Z,3'Z)-6,6'-(furan-2,5-diyl)bis(N'-hydroxynicotinimidamide) formation at 5 uM after 180 mins incubation by HPLC-UV chromatogram; format: ADME; settings: recombinant enzyme, 15 min, in the assay text read “15 mins” for “180 mins”
T1 sequence (P04799 whole entry): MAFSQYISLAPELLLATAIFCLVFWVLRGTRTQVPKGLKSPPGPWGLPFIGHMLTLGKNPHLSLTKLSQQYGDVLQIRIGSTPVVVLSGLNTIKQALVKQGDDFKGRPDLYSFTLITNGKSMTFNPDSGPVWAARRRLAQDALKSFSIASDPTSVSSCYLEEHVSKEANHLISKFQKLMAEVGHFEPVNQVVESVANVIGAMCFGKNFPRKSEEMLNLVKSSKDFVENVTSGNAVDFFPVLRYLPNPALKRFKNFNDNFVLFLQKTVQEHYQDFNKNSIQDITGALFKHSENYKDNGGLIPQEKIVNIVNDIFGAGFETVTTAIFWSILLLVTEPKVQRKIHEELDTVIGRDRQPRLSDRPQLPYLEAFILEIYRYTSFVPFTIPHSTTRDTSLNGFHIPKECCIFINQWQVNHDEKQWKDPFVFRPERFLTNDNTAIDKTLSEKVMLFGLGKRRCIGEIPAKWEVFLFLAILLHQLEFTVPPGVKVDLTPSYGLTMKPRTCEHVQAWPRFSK
How it was run: (§2)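 Insect-cell-expressed human or rat P450 (with NADPH-P450 reductase, some also with cytochrome b5) at 0.1 pmol/µL in 100 mM potassium phosphate pH 7.4 with 10 mM MgCl2. DB868 (for M1) or M1 (for M2) was added at 5 µM (0.5% DMSO) and started with 2 mM NADPH. Stopped after 15 min with ice-cold acetonitrile, then HPLC-UV. Duplicate incubations.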

[5] = tested on: Liver microsome; assay: Drug metabolism in human liver microsomes assessed as (Z)-N'-hydroxy-6-(5-(5-((Z)-N'-methoxycarbamimidoyl)pyridin-2-yl)furan-2-yl nicotinimidamide formation measured per mg of protein by HPLC-MS/MS analysis; format: ADME
How it was run: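 M1 formation kinetics: HLM or RLM (0.5 mg/mL) in phosphate pH 7.4 with MgCl2, DB868 0.1–100 µM, started with 2 mM NADPH. Run 5 min (HLM) or 10 min (RLM) under initial-rate conditions (<20% consumption) in triplicate. Quantified by HPLC/MS/MS with d6-DB868 internal standard. Fitted to a one-enzyme (HLM) or two-enzyme (RLM) Michaelis–Menten model; Clint = Vmax/Km.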

[6] = target: T1, Cytochrome P450 1A2; assay: Prodrug conversion assessed as rat recombinant CYP1A2-mediated (Z)-N'-hydroxy-6-(5-(5-((Z)-N'-methoxycarbamimidoyl)pyridin-2-yl)furan-2-yl) nicotinimidamide formation at 5 uM after 180 mins incubation by HPLC-UV chromatogram; format: ADME; settings: recombinant enzyme, 15 min, in the assay text read “15 mins” for “180 mins”; how it was run: as §2

CO/N=C(\N)c1ccc(-c2ccc(-c3ccc(/C(N)=N/OC)cn3)o2)nc1.Cl
Drug metabolism [1]: 100% | fold change (FC) [2]: 13 | Drug metabolism [3]: metabolite_detected | Drug metabolism [4]: metabolite_detected | Vmax [5]: 340 pmol/min | Drug metabolism [6]: metabolite_detected
